Holding throughout (assay type): functional, organism-based
In one assay the test system is Staphylococcus aureus. Kind of assay: Antimicrobial activity against methicillin-resistant Staphylococcus aureus isolate 134/93 after 18 hrs.
The next assay deals with Escherichia coli. Kind of assay: Antimicrobial activity against Escherichia coli isolate 458 after 18 hrs. The gist of the method:
(§1)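 Ciprofloxacin and amphotericin B were run alongside as reference antimicrobials.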

The subject of assay [1] is Sporobolomyces salmonicolor. Kind of assay: Antimicrobial activity against Sporidiobolus salmonicolor isolate 549 after 18 hrs. The gist of the method:
as §1

Each structure is given as a SMILES string. Calls of active or inactive are those of the source. The calls are words filed in the database; no cut-off is given here.

In the case of `COC1OC(=O)c2ccc(-c3ccccc3)c3c(O)c(O)cc1c23` (configuration not stated), the result with Staphylococcus aureus was Active.
With `O=C1OC(C(=O)O)c2cc(O)c(O)c3c(-c4ccccc4)ccc1c23` (configuration not stated), the outcome (with Escherichia coli; in assay [1]) was Active.
With `COC1=Cc2cn([C@@H](Cc3ccc(O)cc3)C(=O)O)c(=O)c3ccc(-c4ccccc4)c(c23)C1=O`, the outcome (in the assay with Escherichia coli; in assay [1]; in the assay with Staphylococcus aureus) was inactive.
Turning to `COc1cc2c3c(ccc(-c4ccccc4)c3c1O)C(=O)OC2OC` (configuration not stated), the result with Staphylococcus aureus was Active.
Turning to `O=C1C(O)=Cc2cn([C@@H](Cc3ccccc3)C(=O)O)c(=O)c3ccc(-c4ccccc4)c1c23`, the result (in the assay with Escherichia coli; in assay [1]; in the assay on Staphylococcus aureus) was inactive.
For the molecule `O=C1C(O)=Cc2cn([C@H](Cc3ccccc3)C(=O)O)c(=O)c3ccc(-c4ccccc4)c1c23`, the outcome (in the assay with Escherichia coli; in assay [1]; in the assay on Staphylococcus aureus) was inactive.
Regarding `CC(C)C[C@@H](C(=O)O)n1cc2c3c(c(-c4ccccc4)ccc3c1=O)C(=O)C(O)=C2`, the outcome (in the assay with Escherichia coli; in assay [1]; with Staphylococcus aureus) was inactive.
`COC1=Cc2cn([C@@H](Cc3c[nH]c4ccccc34)C(=O)O)c(=O)c3ccc(-c4ccccc4)c(c23)C1=O`: the outcome (with Escherichia coli; in assay [1]; in the assay on Staphylococcus aureus) was inactive.
Turning to `COc1cc2c3c(ccc(-c4ccccc4)c3c1O[C@@H]1O[C@H](COC(=O)CC(=O)O)[C@@H](O)[C@H](O)[C@H]1O)C(=O)OC2`, the outcome (with Escherichia coli; in assay [1]) was Active.
Take `O=C(O)CC(=O)OC[C@H]1O[C@@H](Oc2c(O)cc3c4c(ccc(-c5ccccc5)c24)C(=O)OC3)[C@H](O)[C@@H](O)[C@@H]1O`: the outcome (with Escherichia coli; in assay [1]) was Active.
Consider `O=C1OC(C(=O)O)c2cc(O)c(O[C@@H]3O[C@H](CO)[C@@H](O)[C@H](O)[C@H]3O)c3c(-c4ccccc4)ccc1c23` (some centres not stated), for which the result (with Escherichia coli; in assay [1]) was Active.
For `CSCC[C@@H](C(=O)O)n1cc2c3c(c(-c4ccccc4)ccc3c1=O)C(=O)C(O)=C2`, the result (in the assay on Escherichia coli; in assay [1]; in the assay on Staphylococcus aureus) was inactive.
Consider `COC1=Cc2cn([C@H](CC(C)C)C(=O)O)c(=O)c3ccc(-c4ccccc4)c(c23)C1=O`, for which the result (with Escherichia coli; in assay [1]; in the assay with Staphylococcus aureus) was inactive.
In the case of `COC1=Cc2cn([C@@H](Cc3ccccc3)C(=O)O)c(=O)c3ccc(-c4ccccc4)c(c23)C1=O`, the outcome (with Escherichia coli; in assay [1]; with Staphylococcus aureus) was inactive.
`C[C@@H]1[C@H](O)[C@@H](C)/C=C/C=C/C=C/C=C/C=C/C=C/C=C/[C@H](O[C@@H]2O[C@H](C)[C@@H](O)[C@H](N)[C@@H]2O)C[C@@H]2O[C@](O)(C[C@@H](O)C[C@@H](O)[C@H](O)CC[C@@H](O)C[C@@H](O)CC(=O)O[C@H]1C)C[C@H](O)[C@H]2C(=O)O`: the outcome (in the assay with Escherichia coli; in assay [1]) was Active.
For `O=C1OC(O)c2cc(O)c(O)c3c(-c4ccccc4)ccc1c23` (configuration not stated), in the assay with Staphylococcus aureus, the result was Active.
On to `O=C1C(O)=Cc2cn(CCO)c(=O)c3ccc(-c4ccccc4)c1c23`, for which the outcome (in the assay on Escherichia coli; in assay [1]; in the assay with Staphylococcus aureus) was inactive.
Consider `O=C1C(O)=Cc2coc(=O)c3ccc(-c4ccccc4)c1c23`, for which the outcome in the assay on Staphylococcus aureus was Active.
As for `O=C1C(O)=Cc2c3n(c(=O)c4ccc(-c5ccccc5)c1c24)[C@H](C(=O)O)CS3`, the outcome (with Escherichia coli; in assay [1]; in the assay on Staphylococcus aureus) was inactive.
For the molecule `O=C(O)c1cn(C2CC2)c2cc(N3CCNCC3)c(F)cc2c1=O`, the outcome (in the assay with Escherichia coli; in assay [1]) was Active.
Turning to `O=C1OCc2cc(O)c(O)c3c(-c4ccccc4)ccc1c23`, the outcome (in the assay on Escherichia coli; in assay [1]) was Active.
With `CC(C)C[C@H](C(=O)O)n1cc2c3c(c(-c4ccccc4)ccc3c1=O)C(=O)C(O)=C2`, the outcome (in the assay with Escherichia coli; in assay [1]; in the assay on Staphylococcus aureus) was inactive.
Regarding `COC1=Cc2cn([C@H](Cc3ccccc3)C(=O)O)c(=O)c3ccc(-c4ccccc4)c(c23)C1=O`, the result (with Escherichia coli; in assay [1]; with Staphylococcus aureus) was inactive.
`O=C1C(O)=Cc2cn(CCCC[C@@H](C(=O)O)n3cc4c5c(c(-c6ccccc6)ccc5c3=O)C(=O)C(O)=C4)c(=O)c3ccc(-c4ccccc4)c1c23`: the outcome (in the assay on Escherichia coli; in assay [1]; in the assay with Staphylococcus aureus) was inactive.

(Values after ChEMBL document CHEMBL4251676, “Precursor-Directed Biosynthesis of Phenylbenzoisoquinolindione Alkaloids and the Discovery of a Phenylphenalenone-Based Plant Defense Mechanism” (J Nat Prod, 2018).)
